{"data": "Measured values pooled from the literature", "PIK3CA": "Phosphatidylinositol 4,5-bisphosphate 3-kinase catalytic subunit alpha isoform (PIK3CA, Homo sapiens, UniProt P42336)", "FOLH1": "Glutamate carboxypeptidase 2 (FOLH1, Homo sapiens, UniProt Q04609)"}
{"Compound": "CN(C)C(=O)c1cc2cnc(Nc3ccc4c(=O)cc(N5CCOCC5)oc4c3)nc2n1C1CCCC1", "target": "PIK3CA", "read-out": "enzyme activity", "mode": "inhibitor", "technique": "radiometric", "endpoint": "IC50", "value": "0.0325 µM"}
{"Compound": "CC[C@H](C)[C@H](NC(=O)[C@H](Cc1nc2ccccc2s1)NC(=O)CCC(=O)O)C(=O)N[C@H]1CCc2cccc3c2N(C1=O)[C@H](C(=O)NCc1cn[nH]n1)C3", "target": "Granzyme B (GZMB, Homo sapiens, UniProt P10144)", "read-out": "enzyme activity", "mode": "inhibitor", "technique": "fluorescence", "endpoint": "Ki", "value": "0.0378 µM"}
{"Compound": "C=CCN1C(=O)C(=Nc2cccc(C)c2)c2ccccc21", "target": "PIK3CA", "read-out": "enzyme activity", "mode": "inhibitor", "technique": "ADP detection", "endpoint": "IC50", "value": "0.205 µM"}
{"Compound": "CC1(C)CN(CCCCC(=O)N[C@@H](CCCCNC(=O)CCCCCCC(=O)NCCCC[C@H](NC(=O)N[C@@H](CCC(=O)O)C(=O)O)C(=O)O)C(=O)O)CC[N]2CC(C)(C)[S][Tc]2(=[O])[S]1 (stereo partly shown)", "target": "FOLH1", "read-out": "binding", "technique": "radioligand", "endpoint": "Kd", "value": "0.0144 µM"}
{"Compound": "CCc1ccc(N=C2C(=O)Nc3ccccc32)cc1", "target": "PIK3CA", "read-out": "enzyme activity", "mode": "inhibitor", "technique": "ADP detection", "endpoint": "IC50", "value": "0.098 µM"}
{"Compound": "O.O=C([O-])CN(CCN(CC(=O)[O-])Cc1cc(CCC(=O)O)ccc1O)Cc1cc(CCC(=O)NCCCCCC(=O)NCCCC[C@H](NC(=O)N[C@@H](CCC(=O)O)C(=O)O)C(=O)O)ccc1[O-].[Ga+3]", "target": "FOLH1", "read-out": "binding", "technique": "radioligand", "endpoint": "Kd", "value": "0.0116 µM"}
{"Compound": "CN(C)C(=O)c1cc2cnc(Nc3cc(C(F)(F)F)c(-c4cccc5c(=O)cc(N6CCOCC6)oc45)cn3)nc2n1C1CCCC1", "target": "PIK3CA", "read-out": "enzyme activity", "mode": "inhibitor", "technique": "radiometric", "endpoint": "IC50", "value": "> 10 µM"}
{"Compound": "CC1=CC(=O)NS(=O)(=O)O1", "target": "T1R2/T1R3 (Homo sapiens, UniProt Q7RTX0+Q8TE23)", "read-out": "calcium signal", "mode": "agonist", "endpoint": "EC50", "value": "1340 µM"}
{"Compound": "CCCCC(=O)Nc1ccc(-c2ccc3ncn(CCC)c(=O)c3c2)cn1", "target": "Phosphatidylinositol 5-phosphate 4-kinase type-2 beta (PIP4K2B, Homo sapiens, UniProt P78356)", "read-out": "binding", "technique": "competition with immobilised ligand", "endpoint": "Kd", "value": "> 20 µM"}
{"Compound": "O=C1C(=Nc2ccc(Cl)cc2Br)c2ccccc2N1Cc1ccc(Br)cc1", "target": "PIK3CA", "read-out": "enzyme activity", "mode": "inhibitor", "technique": "ADP detection", "endpoint": "IC50", "value": "0.0434 µM"}
{"Compound": "CC1(C)CN(CCCCC(=O)N[C@H](Cc2ccccc2)C(=O)N[C@H](Cc2ccccc2)C(=O)N[C@H](CCCCNC(=O)CCCCCCC(=O)NCCCC[C@H](NC(=O)N[C@@H](CCC(=O)O)C(=O)O)C(=O)O)C(=O)O)CC[N]2CC(C)(C)[S][Tc]2(=[O])[S]1 (stereo partly shown)", "target": "FOLH1", "read-out": "binding", "technique": "radioligand", "endpoint": "Kd", "value": "0.0133 µM"}
{"Compound": "CN1CCN(c2cc(=O)c3ccc(Nc4ncc5cc(C(=O)N(C)C)n(C6CCCC6)c5n4)cc3o2)CC1", "target": "PIK3CA", "read-out": "enzyme activity", "mode": "inhibitor", "technique": "radiometric", "endpoint": "IC50", "value": "> 10 µM"}
{"Compound": "COc1cc(N=C2C(=O)N(Cc3ccccc3)c3ccccc32)cc(OC)c1", "target": "Phosphatidylinositol 4,5-bisphosphate 3-kinase catalytic subunit beta isoform (PIK3CB, Homo sapiens, UniProt P42338)", "read-out": "enzyme activity", "mode": "inhibitor", "technique": "ADP detection", "endpoint": "IC50", "value": "0.038 µM"}
